Data reported in BindingDB's records for doi:10.1021/acs.jmedchem.7b00976 (Leipzig University, 2017).

Experiments:
[1] = biological target: T1, Neuropeptide Y receptor type 4 (Homo sapiens, UniProt P50391); assay: ASSAY_NAME: ChEMBL_1668991 (CHEMBL4018879) DESCRIPTION: Positive allosteric modulation of human NY4 receptor expressed in African green monkey COS7 cells co-expressing delta6Galphaqi4-myr assessed as potentiation of pancreatic polypeptide induced-calcium flux by measuring pancreatic polypeptide EC50 at 30 uM treated at 20 secs post baseline detection followed by addition of pancreatic polypeptide …
[2] = biological target: T1, Neuropeptide Y receptor type 4; assay: (§1) Positive allosteric modulation of human NY4 receptor expressed in African green monkey COS7 cells co-expressing delta6Galphaqi4-myr assessed as potentiation of peptide YY induced-calcium flux by measuring peptide YY EC50 at 30 uM treated at 20 secs post baseline detection followed by addition of peptide YY after 140 secs by Fluo2-AM fluorescent dye based-assay (Rvb = 2.6 nM)
In short: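 COS7 cells stably co-expressing human Y4R-eYFP fusion and chimeric Δ6Gαqi4-myr, seeded overnight in 96-well format; loaded with 2.4 μM Fluo2-AM in HBSS/20 mM HEPES/probenecid, 60 min at 37 °C. Two-addition FlexStation read (ex 485/em 525 nm): compound or DMSO after 20 s baseline, PYY at 140 s. Response as x-fold over basal, normalized to PP; duplicates, ≥3 independent experiments.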

[3] = Positive allosteric modulation of human NY4 receptor expressed in African green monkey COS7 cells co-expressing delta6Galphaqi4-myr assessed as potentiation of neuropeptide Y induced-calcium flux by measuring neuropeptide Y pEC50 at 30 uM treated at 20 secs post baseline detection followed by addition of neuropeptide Y after 140 secs by Fluo2
[4] = biological target: T2, Neuropeptide Y receptor type 2 (Homo sapiens, UniProt P49146); assay: ASSAY_NAME: ChEMBL_1668994 (CHEMBL4018882) DESCRIPTION: Positive allosteric modulation of human C-terminal eYFP-fused human NY2 receptor expressed in African green monkey COS7 cells co-expressing delta6Galphaqi4-myr assessed as potentiation of neuropeptide Y-mediated Ca2+ flux by measuring pancreatic polypeptide EC50 at 30 uM treated at 20 secs post baseline detection followed by addition of …
T2 sequence (P49146 whole entry): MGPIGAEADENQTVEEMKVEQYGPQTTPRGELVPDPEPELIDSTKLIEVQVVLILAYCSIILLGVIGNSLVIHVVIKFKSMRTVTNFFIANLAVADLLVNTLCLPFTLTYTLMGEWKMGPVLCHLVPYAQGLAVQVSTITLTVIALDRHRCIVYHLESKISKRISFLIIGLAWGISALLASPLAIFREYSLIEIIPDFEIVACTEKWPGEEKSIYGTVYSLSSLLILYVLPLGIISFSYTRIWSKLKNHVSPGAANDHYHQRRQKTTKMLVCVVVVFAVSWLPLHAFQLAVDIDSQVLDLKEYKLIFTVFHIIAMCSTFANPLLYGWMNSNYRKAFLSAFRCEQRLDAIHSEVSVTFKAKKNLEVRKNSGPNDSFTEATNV

[5] = biological target: T1, Neuropeptide Y receptor type 4; assay: Effect on neuropeptide Y-mediated displacement of 125I-pancreatic polypeptide from human C-terminal eYFP-tagged NY4 receptor expressed in HEK293 cell membranes assessed as neuropeptide Y pKi at 30 uM after 5 hrs by scintillation counting (Rvb = 7.9 +/- 0.2 No_unit)
[6] = Positive allosteric modulation of human C-terminal eYFP-tagged NY4 receptor expressed in HEK293 cells assessed as potentiation of neuropeptide Y-induced arrestin 3 recruitment by measuring neuropeptide Y pEC50 at 30 uM after 30 mins by BRET assay (Rvb = 5.9 +/- 0.15 No_unit)
[7] = Positive allosteric modulation of human C-terminal eYFP-fused human NY1 receptor expressed in African green monkey COS7 cells co-expressing delta6Galphaqi4-myr assessed as potentiation of neuropeptide Y-mediated Ca2+ flux by measuring […] at 30 uM treated at 20 secs post baseline detection followed by addition of neuro
[8] = biological target: T1, Neuropeptide Y receptor type 4; assay: as §1, with “pEC50” for “EC50”, “8.6 +/- 0.08 No_unit)” for “2.6 nM)”
In short: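 COS7 cells stably co-expressing Y4R-eYFP and Δ6Gαqi4-myr were seeded overnight. They were loaded with 2.4 μM Fluo2-AM in HBSS/20 mM HEPES/[…] for 60 min at 37 °C, then kept in assay buffer. Fluorescence was read at ex 485/em 525 nm. Compound was added after a 20 s baseline and peptide at 140 s. Response was taken as x-fold over basal, normalized to the DMSO control, and fitted to an operational model of allosterism. Duplicates, at least three independent runs.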

[9] = Positive allosteric modulation of human NY4 receptor expressed in African green monkey COS7 cells co-expressing delta6Galphaqi4-myr assessed as potentiation of pancreatic polypeptide induced-calcium flux by measuring pancreatic polypeptide pEC50 at 30 uM treated at 20 secs post baseline detection followed by addition of pancreatic polypeptide
[10] = Positive allosteric modulation of human NY4 receptor expressed in African green monkey COS7 cells co-expressing delta6Galphaqi4-myr assessed as potentiation of neuropeptide Y induced-calcium flux by measuring neuropeptide Y EC50 at 30 uM treated at 20 secs post baseline detection followed by addition of neuropeptide Y after 140 secs by Fluo2-
[11] = biological target: T1, Neuropeptide Y receptor type 4; assay: Positive allosteric modulation of human C-terminal eYFP-tagged NY4 receptor expressed in HEK293 cells assessed as potentiation of peptide YY-induced arrestin 3 recruitment by measuring peptide YY pEC50 at 30 uM after 30 mins by BRET assay (Rvb = 5.8 +/- 0.20 No_unit)
[12] = biological target: T1, Neuropeptide Y receptor type 4; assay: Positive allosteric modulation of human C-terminal eYFP-tagged NY4 receptor expressed in HEK293 cells assessed as potentiation of pancreatic polypeptide-induced arrestin 3 recruitment by measuring pancreatic polypeptide pEC50 at 30 uM after 30 mins by BRET assay (Rvb = 8.3 +/- 0.12 No_unit)
[13] = Positive allosteric modulation of human C-terminal eYFP-tagged NY4 receptor expressed in HEK293 cells assessed as potentiation of neuropeptide Y-induced arrestin 3 recruitment by measuring neuropeptide Y EC50 at 30 uM after 30 mins by BRET assay (Rvb = 1380 nM)
[14] = biological target: T1, Neuropeptide Y receptor type 4; assay: Effect on peptide YY-mediated displacement of 125I-pancreatic polypeptide from human C-terminal eYFP-tagged NY4 receptor expressed in HEK293 cell membranes assessed as peptide YY pKi at 30 uM after 5 hrs by scintillation counting (Rvb = 8 +/- 0.2 No_unit)
[15] = biological target: T1, Neuropeptide Y receptor type 4; assay: Positive allosteric modulation of human C-terminal eYFP-tagged NY4 receptor expressed in HEK293 cells assessed as potentiation of peptide YY-induced arrestin 3 recruitment by measuring peptide YY EC50 at 30 uM after 30 mins by BRET assay (Rvb = 1600 nM)
[16] = biological target: T1, Neuropeptide Y receptor type 4; assay: Positive allosteric modulation of human C-terminal eYFP-tagged NY4 receptor expressed in HEK293 cells assessed as potentiation of pancreatic polypeptide-induced arrestin 3 recruitment by measuring pancreatic polypeptide EC50 at 30 uM after 30 mins by BRET assay (Rvb = 5.6 nM)

T1 sequence (P50391 whole entry C240R): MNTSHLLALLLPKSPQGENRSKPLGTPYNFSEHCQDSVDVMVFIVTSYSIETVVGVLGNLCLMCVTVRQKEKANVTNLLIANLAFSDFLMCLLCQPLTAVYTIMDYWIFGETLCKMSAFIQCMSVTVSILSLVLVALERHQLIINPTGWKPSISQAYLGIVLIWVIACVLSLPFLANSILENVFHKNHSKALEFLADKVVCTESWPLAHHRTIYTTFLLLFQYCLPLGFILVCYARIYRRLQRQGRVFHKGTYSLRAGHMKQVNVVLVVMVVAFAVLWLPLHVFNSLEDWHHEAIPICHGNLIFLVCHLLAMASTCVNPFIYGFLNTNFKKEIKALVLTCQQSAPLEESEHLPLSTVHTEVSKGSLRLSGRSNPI

CC(C)(C)c1ccc(OC2CCCCC2O)cc1 (stereo unspecified)
EC50 [1]: 0.03 nM
EC50 [2]: 0.5 nM
EC50 [3]: 0.398 nM
EC50 [4]: 0.0631 nM
Ki [5]: 6.3 nM
EC50 [6]: 398 nM
EC50 [7]: 0.0398 nM
EC50 [8]: 0.501 nM
EC50 [9]: 0.0398 nM
EC50 [10]: 0.4 nM
EC50 [11]: 794 nM
EC50 [12]: 4 nM
EC50 [13]: 443 nM
Ki [14]: 6.3 nM
EC50 [15]: 845 nM
EC50 [16]: 4.5 nM
